Experimental data from ChEMBL document CHEMBL5032502, “Syntheses, Biological Evaluations, and Mechanistic Studies of Benzo[c][1,2,5]oxadiazole Derivatives as Potent PD-L1 Inhibitors with In Vivo Antitumor Activity” (J Med Chem, 2021).
Activity calls are given as the source filed them. The rule behind the calls is not given here.

Legend:
[1] = Tmax in Sprague-Dawley rat at 9 mg/kg, iv measured upto 24 hrs by LC-MS analysis; type: ADME, organism-based; conditions: in vivo
Summary of the method: (§1)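 Male Sprague-Dawley rats or C57BL/6 mice fasted 12 h before dosing, given oral (po) or intravenous (iv) doses. Plasma levels measured by LC-MS. Parameters reported as mean ± SEM, n = 3.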

[2] = Cmax in Sprague-Dawley rat at 9 mg/kg, iv measured upto 24 hrs by LC-MS analysis; type: ADME, organism-based; design: route intravenous, dose 9 mg/kg, time <=24; conditions: in vivo
Summary of the method: (§2)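 Male animals fasted 12 h before dosing. Plasma levels measured by LC-MS, with the prodrug quantified as the parent acid. Mean ± SEM, n = 3.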

[3] = AUC (0 to t) in Sprague-Dawley rat at 9 mg/kg, iv measured upto 24 hrs by LC-MS analysis; type: ADME, organism-based; design: route intravenous, dose 9 mg/kg, time <=24; conditions: in vivo; summary of the method: as §2
[4] = AUC (0 to t) in Sprague-Dawley rat at 45 mg/kg, po measured upto 24 hrs by LC-MS analysis; type: ADME, organism-based; design: route oral, dose 45 mg/kg, time <=24; conditions: in vivo; summary of the method: as §2
[5] = Oral bioavailability in Sprague-Dawley rat at 45 mg/kg measured upto 24 hrs by LC-MS analysis; type: ADME, organism-based; conditions: in vivo; summary of the method: as §1
[6] = Acute toxicity in C57BL/6 mouse assessed as body weight loss at 2000 mg/kg, po observed for 30 days; type: organism-based; conditions: in vivo, 720 h, time 30 day
Summary of the method: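 Healthy C57BL/6 mice got a single oral 2000 mg/kg dose. Mortality and body weight were then recorded over a 30-day observation period.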

[7] = Toxicity in C57BL/6 mouse assessed as effect on creatinine kinase level at 2000 mg/kg, po observed for 30 days; type: organism-based; conditions: in vivo, 720 h, time 30 day
B16-F10 [8] = test: Antitumor activity against mouse B16-F10 cells implanted in C57BL/6 mouse assessed as tumor growth inhibition at 15 mg/kg, po measured after 18 days; type: functional; conditions: 432 h, time 18 day, read-out: TGI
Summary of the method: (§3)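 Female C57BL/6J mice, 8 weeks old, injected dorsally with 1 × 10⁶ B16-F10 cells in PBS. Daily oral gavage started the same day (day 1), in 0.5% CMC-Na vehicle. Tumour size and body weight recorded daily, volume = 0.5 × L × W². Sacrifice on day 18, tumours excised and weighed. TGI = (1 − Vt/Vv) × 100.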

B16-F10 [9] = test: Antitumor activity against mouse B16-F10 cells implanted in C57BL/6 mouse assessed as tumor weight at 15 mg/kg, po measured after 18 days (reference value: 1.76 gm); type: functional; conditions: time 18 day; summary of the method: as §3
B16-F10 [10] = test: Antitumor activity against mouse B16-F10 cells implanted in C57BL/6 mouse assessed as tumor weight at 45 mg/kg, po measured after 18 days (reference value: 1.76 gm); type: functional; conditions: time 18 day; summary of the method: as §3
MC-38 [11] = test: Antitumor activity against PD-L1 humanized mouse MC38 cells implanted in PD-L1 humanized C57BL/6 mouse assessed as tumor growth inhibition at 25 mg/kg, po measured after 30 days; type: functional; conditions: MC-38, po, 720 h, time 30 day, read-out: TGI
Summary of the method: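 PD-L1-humanized C57BL/6 mice given 1 × 10⁶ MC38-hPD-L1(Tg)-mPDL1(KO) cells in the right flank. Once tumours reached 50 mm³, randomized into three groups: CMC-Na vehicle, 25 or 50 mg/kg by daily oral gavage for 30 days. TGI from mean tumour volume of treated versus vehicle groups. n = 6.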

MC-38 [12] = test: Antitumor activity against PD-L1 humanized mouse MC38 cells implanted in PD-L1 humanized C57BL/6 mouse assessed as tumor growth inhibition at 25 mg/kg, po measured after 27 days; type: functional; conditions: MC-38, po, 648 h, time 27 day, read-out: TGI
Summary of the method: (§4)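 Female PD-L1-humanized C57BL/6 mice, 6 weeks old, injected in the right flank with 1 × 10⁶ MC38-hPD-L1(Tg)-mPDL1(KO) cells in PBS. At 50 mm³ tumours, animals randomized to 0.5% CMC-Na vehicle or drug by daily oral gavage. Tumours measured twice weekly, volume = 0.5 × L × W². Sacrifice on day 27. TGI = (1 − Vt/Vv) × 100. n = 8.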

MC-38 [13] = test: Antitumor activity against PD-L1 humanized mouse MC38 cells implanted in PD-L1 humanized C57BL/6 mouse assessed as tumor growth inhibition at 5 mg/kg, po measured after 27 days; type: functional; conditions: MC-38, po, 648 h, time 27 day, read-out: TGI; summary of the method: as §4
MC-38 [14] = test: Antitumor activity against mouse MC38 cells xenografted in C57BL/6 mouse assessed as increase in CD3 positive T cells at 25 mg/kg, po by flow cytometry analysis; type: functional, organism-based
Summary of the method: (§5)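 Tumours taken from PD-L1-humanized mice carrying MC38-hPD-L1 tumours and dosed orally at 5 or 25 mg/kg daily. Tissue digested to single cells, red cells lysed with ACK buffer, Fc blocked. Surface stain 60 min for CD45, CD3, CD4, CD8, CD335, CD11b, Ly6G, Ly6C and F4/80, with a viability dye. Intracellular FOXP3 stain after permeabilization. Mean ± SEM, n = 7−8, one-way ANOVA.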

MC-38 [15] = test: Antitumor activity against mouse MC38 cells xenografted in C57BL/6 mouse assessed as increase in ratio of CD8 positive T cells to CD4 positive T cells at 25 mg/kg, po by flow cytometry analysis; type: functional, organism-based; summary of the method: as §5
MC-38 [16] = test: Antitumor activity against mouse MC38 cells xenografted in C57BL/6 mouse assessed as reduction in macrophages at 25 mg/kg, po by flow cytometry analysis; type: functional, organism-based; summary of the method: as §5
[17] = Half life in C57BL/6 mouse at 2 mg/kg, iv measured upto 24 hrs by LC-MS analysis; type: ADME, organism-based; conditions: in vivo; summary of the method: as §2
[18] = Tmax in C57BL/6 mouse at 2 mg/kg, iv measured upto 24 hrs by LC-MS analysis; type: ADME, organism-based; conditions: in vivo; summary of the method: as §1
[19] = Cmax in C57BL/6 mouse at 2 mg/kg, iv measured upto 24 hrs by LC-MS analysis; type: ADME, organism-based; design: route intravenous, dose 2 mg/kg, time <=24; conditions: in vivo; summary of the method: as §2
[20] = Clearance in C57BL/6 mouse at 2 mg/kg, iv measured upto 24 hrs by LC-MS analysis; type: ADME, organism-based; conditions: in vivo; summary of the method: as §2
[21] = Half life in C57BL/6 mouse at 10 mg/kg, po measured upto 24 hrs by LC-MS analysis; type: ADME, organism-based; conditions: in vivo; summary of the method: as §2
[22] = Tmax in C57BL/6 mouse at 10 mg/kg, po measured upto 24 hrs by LC-MS analysis; type: ADME, organism-based; conditions: in vivo; summary of the method: as §1
[23] = Subacute toxicity in C57BL/6 mouse assessed as organ weight change po observed for 30 days; conditions: in vivo, 720 h

CCOC(=O)[C@@H](CO)NCc1cc(Cl)c(OCc2cccc(-c3ccccc3)c2Br)cc1OCc1ccc2nonc2c1.Cl
Tmax [1]: 4.8 min | Cmax [2]: 13000 ng/mL | AUC(0-t) at 24 h [3]: 6280 ng·h/mL | AUC(0-t) at 24 h [4]: 2860 ng·h/mL | bioavailability [5]: 9.12% | Activity [6]: Non-Toxic | Activity [7]: Non-Toxic | inhibition in vivo at 15 mg/kg (B16-F10 [8]): 45.8% | Activity (B16-F10 [9]): 1.27 g | Activity (B16-F10 [10]): 0.79 g | inhibition in vivo at 25 mg/kg (MC-38 [11]): 44.2% | inhibition in vivo at 25 mg/kg (MC-38 [12]): 32.5% | inhibition in vivo at 5 mg/kg (MC-38 [13]): 19.3% | Activity (MC-38 [14]): Active | Activity (MC-38 [15]): Active | Activity (MC-38 [16]): Active | half-life [17]: 2.05 h | Tmax [18]: 4.8 min | Cmax [19]: 2820 ng/mL | clearance [20]: 28.7 mL/min/kg | half-life [21]: 1.55 h | Tmax [22]: 1 h | Activity [23]: Non-Toxic
